In ChEMBL document CHEMBL1128315, “1-(Fluorobenzyl)-4-amino-1H-1,2,3-triazolo[4,5-c]pyridines: synthesis and anticonvulsant activity” (1995) one finds ED50 data, which are given here for 17 molecules.

For assay [1], the system named is Rattus norvegicus. Description: Anticonvulsant activity against maximal electroshock-induced seizures in Wistar rats following i.p. administration. It is filed as functional. The note with it: ip. A digest of the protocol: (§1)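 Male Charles River Wistar rats; maximal electroshock seizure test. Compounds given as solutions or fine dispersions in water or 0.5% methyl cellulose, micronized if not fully soluble. ED50 is the dose protecting 50% against hind limb extension, calculated by Miller–Tainter. Values with a standard error used four doses, at least 12 rats each. Values without one used three doses, six rats each.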

Assay [2] relates to Rattus norvegicus. The experiment in a line: Anticonvulsant activity against maximal electroshock-induced seizures in Wistar rats following p.o. administration. It is filed as functional. The note with it: po. The method, boiled down: as §1
Background: The maximal electroshock test induces tonic seizures with an electrical stimulus.

Broadly, the ED50 is the dose that gives a 50% effect, or the effect in half of the subjects. Read a high ED50 as weaker potency. Consider `CNc1nccc2c1nnn2Cc1ccccc1C(F)(F)F.Cl`, for which the ED50 in the assay on Rattus norvegicus [1] was above 25 mg/kg.

On to `CNc1nccc2c1nnn2Cc1ccc(F)cc1.Cl`, for which it took a dose of 17 mg/kg to reach the 50% effect level with Rattus norvegicus [1] (ED50).

On to `Cl.Nc1nccc2c1nnn2Cc1ccccc1`, for which the ED50 in the assay with Rattus norvegicus [2] was 20 mg/kg; with Rattus norvegicus [1], 8.7 mg/kg.

In the case of `CCN(C)c1nccc2c1nnn2Cc1ccccc1F.Cl`, the ED50 in the assay on Rattus norvegicus [1] is above 25 mg/kg.

For the molecule `CC(C)Nc1nccc2c1nnn2Cc1ccccc1F.Cl`, the ED50 is above 25 mg/kg in the assay on Rattus norvegicus [2] and 14.2 mg/kg in the assay on Rattus norvegicus [1].

For `Cl.Fc1ccccc1Cn1nnc2c(NCC3CC3)nccc21`, the ED50 with Rattus norvegicus [1] was 40 mg/kg.

`CNc1nccc2c1nnn2Cc1cc(F)ccc1F.Cl`: in the assay with Rattus norvegicus [1], the ED50 was determined as 5 mg/kg. Compared with the last molecule, the ED50 is about 8-fold lower.

On to `Cl.Nc1nccc2c1nnn2Cc1ccccc1F`, for which the results for the ED50 in the assay with Rattus norvegicus [2] and with Rattus norvegicus [1] were 11.5 mg/kg and 28.4 mg/kg, respectively.

For the molecule `CNc1nccc2c1nnn2Cc1ccccc1.Cl`, the ED50 in the assay with Rattus norvegicus [2] worked out at 10 mg/kg; in the assay with Rattus norvegicus [1] it was 6.3 mg/kg.

For the molecule `CCNc1nccc2c1nnn2Cc1ccccc1F.Cl`, the ED50 in the assay on Rattus norvegicus [2] came out at 10 mg/kg; with Rattus norvegicus [1] it was 8 mg/kg.

Regarding `CCCNc1nccc2c1nnn2Cc1ccccc1F.Cl`, the values for the median effective dose (ED50) with Rattus norvegicus [2] and in the assay with Rattus norvegicus [1] were above 25 mg/kg and 14.4 mg/kg, respectively.

Molecule `Cl.Fc1ccccc1Cn1nnc2c(NC3CC3)nccc21` had an ED50 with Rattus norvegicus [1] of 5.6 mg/kg.

In the case of `CNc1nccc2c1nnn2Cc1cccc(F)c1.Cl`, the ED50 with Rattus norvegicus [1] stood at 10 mg/kg.

Regarding `CNc1nccc2c1nnn2Cc1ccccc1F.Cl`, the ED50 in the assay on Rattus norvegicus [2] and with Rattus norvegicus [1] was 4.6 mg/kg in each case.

As to `Cl.Nc1nccc2c1nnn2Cc1cc(F)ccc1F`, the 50% effect level in the assay on Rattus norvegicus [1] (ED50) was put at a dose of 18 mg/kg.

`CNc1ncnc2c1ncn2Cc1ccccc1F` [BW-A78U]: the results for the ED50 in the assay with Rattus norvegicus [2] and with Rattus norvegicus [1] were 2.5 mg/kg and 1.7 mg/kg, respectively.

On to `O=C1NC(=O)C(c2ccccc2)(c2ccccc2)N1` [PHENYTOIN], for which the ED50 with Rattus norvegicus [2] turned out to be 20 mg/kg; in the assay with Rattus norvegicus [1] it was 10 mg/kg.
